From ChEMBL document CHEMBL1141332, “Cytotoxic metabolites from an Indonesian sponge Lendenfeldia sp” (J Nat Prod, 2007) come the findings set out here.

Each structure is given as a SMILES string. pIC50: −log10 of the molar value.

For experiment [1], the target named is T1, Hypoxia inducible factors; HIF-1-alpha, HIF-2-alpha (Homo sapiens, UniProt Q16665+Q99814). In words: Inhibition of HIF1 activity in human T47D cells by cell based reporter assay. The gist of the method: (§1)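 T47D cells grown in DMEM/F12 with glutamine, 10% FCS and penicillin/streptomycin at 37 °C under 5% CO2, then transiently transfected with the pHRE-TK-Luc reporter. Compounds from DMSO stocks were tested at half-log concentrations for 16 h, with luciferase read-out. IC50 was taken from curve fits of triplicate experiments.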
(In general: In a reporter assay the amount or activity of a reporter protein is the signal.)

Experiment [2] concerns the target T1, Hypoxia inducible factors; HIF-1-alpha, HIF-2-alpha. Kind of experiment: Inhibition of 1, 10-phenanthroline-induced HIF1 activity in human T47D cells by cell based reporter assay. The gist of the method: as §1
Experiment [3] concerns T47D. In words: Inhibition of human T47D cells assessed as cell viability under hypoxic condition after 48 hrs. Format: functional, cell-based. The gist of the method: (§2)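 Neutral Red proliferation/viability assay on T47D or MDA-MB-231 cells kept in DMEM/F12 with 10% FCS at 37 °C under 5% CO2, with 48 h compound exposure. Read-out was OD540, and % inhibition = 1 − OD540(treated)/OD540(control). IC50 was derived from the concentration–response data.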

Experiment [4] has as its system T47D. Kind of experiment: Cell viability of human T47D cells under hypoxic condition after 16 hrs. Format: functional, cell-based.
Experiment [5] has as its system T47D. In words: Inhibition of human T47D cells assessed as cell viability under normoxic condition after 48 hrs. It counts as functional, cell-based. The gist of the method: as §2
The test system of experiment [6] is MDA-MB-231. In words: Inhibition of human MDA-MB-231 cells assessed as cell viability under hypoxic condition after 48 hrs. Format: functional, cell-based. The note with it: MDA-MB-231, 48 h. In short, it runs like this:
as §2

Experiment [7] concerns MDA-MB-231. Kind of experiment: Inhibition of human MDA-MB-231 cells assessed as cell viability under normoxic condition after 48 hrs. The note with it: MDA-MB-231, 48 h. Format: functional, cell-based. In short, it runs like this: as §2

By IC50 is commonly meant the concentration that inhibits the measured activity by half. A word on the pIC50: it is the negative decadic logarithm of the IC50, by convention in mol/L. `COc1ccc2c(O)c(O)ccc2c1-c1c(OC)ccc2c(O)c(O)ccc12`: the IC50 in experiment [1] worked out at 4.3 µM; in experiment [2], 5.1 µM. Moreover, the pIC50 is 5.08 in experiment [3]; 4.72 in experiment [4]; 5.06 in experiment [5]; 5.15 in experiment [6]; 5.22 in experiment [7].
